Test results: ChEMBL document CHEMBL3352788, “Characterization of selective exosite-binding inhibitors of matrix metalloproteinase 13 that prevent articular cartilage degradation in vitro” (J Med Chem, 2014)
pIC50: −log10 of the molar value.

Columns and labels:
Collagenase 3 [1] = target: T1, Collagenase 3 (Homo sapiens, UniProt P45452); test: Competitive inhibition of full-length recombinant human MMP-13 assessed as fTHP-15 substrate hydrolysis by Lineweaver-Burke plot analysis
In short: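 Pro-MMP-13 activated with 1 mM APMA for 2 h at 37 °C. Enzyme at 4 nM was incubated with fTHP-15 at 2–25 μM and varying inhibitor in Tris pH 7.5/NaCl/CaCl2/Brij-35 buffer at room temperature. Fluorescence was read at ex 324/em 393 nm, and rates were taken from the linear portion. Mechanism was assigned by a mixed-model nonlinear fit (α parameter) and confirmed by Lineweaver–Burke plots.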

Liver microsome [2] = test: Half life in human liver microsomes by LC-MS/MS analysis; assay type: ADME
In short: (§1)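 Compound at 1 μM with 1 mg/mL liver microsomes in 100 mM potassium phosphate pH 7.4 at 37 °C with shaking. Reaction started with 1 mM NADPH (final). Aliquots were taken at 0, 5, 10, 20, 40 and 60 min and quenched in acetonitrile. Parallel incubations without NADPH were run.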

Liver microsome [3] = test: Half life in rat liver microsomes by LC-MS/MS analysis; assay type: ADME; in short: as §1
Liver = test: Half life in mouse liver microsomes by LC-MS/MS analysis; assay type: ADME; in short: as §1
Collagenase 3 [4] = target: T1, Collagenase 3; conditions: 50 uM
Cytochrome P450 1A2 = target: T2, Cytochrome P450 1A2 (Homo sapiens, UniProt P05177); test: Inhibition of CYP1A2 (unknown origin) using tacrin substrate; assay type: ADME
T2 sequence (P05177 whole entry): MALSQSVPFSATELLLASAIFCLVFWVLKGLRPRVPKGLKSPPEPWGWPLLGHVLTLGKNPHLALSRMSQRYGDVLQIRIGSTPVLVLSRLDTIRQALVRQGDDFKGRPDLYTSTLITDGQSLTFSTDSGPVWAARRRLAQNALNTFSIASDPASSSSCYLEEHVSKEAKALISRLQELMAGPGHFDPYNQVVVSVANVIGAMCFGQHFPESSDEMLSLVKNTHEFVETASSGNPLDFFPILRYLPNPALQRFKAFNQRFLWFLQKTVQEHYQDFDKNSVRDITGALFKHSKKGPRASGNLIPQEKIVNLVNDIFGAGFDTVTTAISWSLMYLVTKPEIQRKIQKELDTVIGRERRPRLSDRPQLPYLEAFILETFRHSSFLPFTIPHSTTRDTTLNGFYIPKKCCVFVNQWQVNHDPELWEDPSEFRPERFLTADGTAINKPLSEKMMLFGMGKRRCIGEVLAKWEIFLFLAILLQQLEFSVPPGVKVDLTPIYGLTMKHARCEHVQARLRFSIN
In short: (§2)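 Human liver microsomes with probe substrate and an NADPH-regenerating system in 0.1 M potassium phosphate pH 7.4 at 37 °C, run in duplicate. Inhibitor at 0–20 μM (0–2.5 μM for one compound), eight concentrations. Reactions were stopped with acetonitrile/formic acid containing isotope-labelled internal standard, and metabolite area ratios were compared with and without inhibitor. IC50 was taken by linear interpolation between bracketing concentrations.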

Cytochrome P450 2C8 = target: T3, Cytochrome P450 2C8 (Homo sapiens, UniProt P10632); test: Inhibition of CYP2C8 (unknown origin) using amodiaquine substrate; assay type: ADME; in short: as §2
T3 sequence (P10632 whole entry): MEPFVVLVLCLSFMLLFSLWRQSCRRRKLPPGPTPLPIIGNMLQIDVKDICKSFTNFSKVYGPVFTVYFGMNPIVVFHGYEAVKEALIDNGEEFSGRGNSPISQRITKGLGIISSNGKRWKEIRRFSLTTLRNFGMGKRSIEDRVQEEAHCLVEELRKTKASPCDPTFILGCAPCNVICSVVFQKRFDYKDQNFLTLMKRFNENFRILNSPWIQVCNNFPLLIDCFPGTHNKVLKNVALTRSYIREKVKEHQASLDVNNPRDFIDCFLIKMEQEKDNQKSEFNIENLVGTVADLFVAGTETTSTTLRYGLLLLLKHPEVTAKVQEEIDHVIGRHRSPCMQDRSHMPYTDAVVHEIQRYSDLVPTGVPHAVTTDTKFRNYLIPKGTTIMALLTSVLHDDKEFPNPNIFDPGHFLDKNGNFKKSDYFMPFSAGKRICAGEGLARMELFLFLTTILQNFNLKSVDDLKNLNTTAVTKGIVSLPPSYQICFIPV

Cytochrome P450 2B6 = target: T4, Cytochrome P450 2B6 (Homo sapiens, UniProt P20813); test: Inhibition of CYP2B6 (unknown origin) using bupropion substrate; assay type: ADME; in short: as §2
T4 sequence (P20813 whole entry): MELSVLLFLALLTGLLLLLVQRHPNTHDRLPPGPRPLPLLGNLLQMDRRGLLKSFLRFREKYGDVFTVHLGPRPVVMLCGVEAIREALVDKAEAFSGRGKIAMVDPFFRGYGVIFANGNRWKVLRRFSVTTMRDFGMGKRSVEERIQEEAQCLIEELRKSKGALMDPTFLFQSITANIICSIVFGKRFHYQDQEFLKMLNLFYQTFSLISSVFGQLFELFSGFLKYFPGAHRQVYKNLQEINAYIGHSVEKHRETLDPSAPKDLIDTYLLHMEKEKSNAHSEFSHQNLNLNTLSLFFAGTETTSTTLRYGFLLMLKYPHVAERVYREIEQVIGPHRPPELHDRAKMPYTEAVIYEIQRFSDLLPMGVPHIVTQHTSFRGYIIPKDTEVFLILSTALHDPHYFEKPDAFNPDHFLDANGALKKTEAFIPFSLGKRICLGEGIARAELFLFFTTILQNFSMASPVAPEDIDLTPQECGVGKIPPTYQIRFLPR

Cytochrome P450 2D6 = Cytochrome P450 2D6 (Homo sapiens, UniProt P10635); test: Inhibition of CYP2D6 (unknown origin) using dextromethophan substrate; assay type: ADME; in short: as §2
Sequence of Cytochrome P450 2D6 (P10635 whole entry): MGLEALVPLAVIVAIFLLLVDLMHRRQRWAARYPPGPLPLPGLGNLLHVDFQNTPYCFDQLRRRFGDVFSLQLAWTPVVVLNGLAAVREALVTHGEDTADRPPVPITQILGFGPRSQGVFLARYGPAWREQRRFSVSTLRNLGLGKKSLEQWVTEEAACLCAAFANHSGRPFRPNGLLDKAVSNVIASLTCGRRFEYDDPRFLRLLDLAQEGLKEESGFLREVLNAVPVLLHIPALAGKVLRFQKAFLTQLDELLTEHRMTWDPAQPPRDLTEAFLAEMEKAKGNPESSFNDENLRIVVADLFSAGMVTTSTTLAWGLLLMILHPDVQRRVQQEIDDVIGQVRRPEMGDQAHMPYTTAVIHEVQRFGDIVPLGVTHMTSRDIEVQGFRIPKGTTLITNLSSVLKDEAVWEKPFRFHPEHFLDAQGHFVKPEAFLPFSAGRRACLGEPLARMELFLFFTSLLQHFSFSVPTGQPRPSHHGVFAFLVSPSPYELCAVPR

Collagenase 3 [5] = target: T1, Collagenase 3; test: Non-competitive inhibition of full-length recombinant human MMP-13 assessed as fTHP-15 substrate hydrolysis
Cytochrome P450 2C19 = Cytochrome P450 2C19 (Homo sapiens, UniProt P33261); test: Inhibition of CYP2C19 (unknown origin) using (S)-mephentoin substrate; assay type: ADME; in short: as §2
Sequence of Cytochrome P450 2C19 (P33261 whole entry): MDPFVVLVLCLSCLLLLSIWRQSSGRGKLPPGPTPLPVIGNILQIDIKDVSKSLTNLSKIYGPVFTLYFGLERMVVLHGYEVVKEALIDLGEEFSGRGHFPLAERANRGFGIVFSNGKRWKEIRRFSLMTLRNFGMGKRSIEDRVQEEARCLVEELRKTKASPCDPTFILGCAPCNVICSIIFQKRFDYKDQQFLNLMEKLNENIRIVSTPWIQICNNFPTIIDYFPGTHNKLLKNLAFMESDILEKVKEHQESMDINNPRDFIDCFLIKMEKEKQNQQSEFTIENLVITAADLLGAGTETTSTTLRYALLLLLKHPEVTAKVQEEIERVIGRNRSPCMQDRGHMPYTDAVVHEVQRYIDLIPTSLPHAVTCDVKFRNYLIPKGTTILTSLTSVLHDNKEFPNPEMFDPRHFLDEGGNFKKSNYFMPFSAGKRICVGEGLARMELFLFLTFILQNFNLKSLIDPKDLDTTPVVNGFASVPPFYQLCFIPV

Cytochrome P450 2C9 = Cytochrome P450 2C9 (Homo sapiens, UniProt P11712); test: Inhibition of CYP2C9 (unknown origin) using diclofenac substrate; assay type: ADME; in short: as §2
Sequence of Cytochrome P450 2C9 (P11712 whole entry): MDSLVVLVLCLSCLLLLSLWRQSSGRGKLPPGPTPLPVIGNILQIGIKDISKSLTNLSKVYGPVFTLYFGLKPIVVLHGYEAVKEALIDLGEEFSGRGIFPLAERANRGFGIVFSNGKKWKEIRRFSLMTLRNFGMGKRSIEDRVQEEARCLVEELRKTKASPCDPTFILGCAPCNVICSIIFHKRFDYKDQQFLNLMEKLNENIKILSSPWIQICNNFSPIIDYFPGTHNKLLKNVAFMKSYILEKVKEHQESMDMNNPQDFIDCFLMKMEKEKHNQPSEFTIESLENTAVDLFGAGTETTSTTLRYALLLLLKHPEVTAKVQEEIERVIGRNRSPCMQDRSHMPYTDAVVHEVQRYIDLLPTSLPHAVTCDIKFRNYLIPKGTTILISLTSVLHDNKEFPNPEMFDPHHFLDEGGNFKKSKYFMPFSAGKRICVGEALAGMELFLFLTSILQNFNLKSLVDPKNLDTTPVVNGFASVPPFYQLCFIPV

Collagenase 3 [6] = target: T1, Collagenase 3; test: Inhibition of full-length recombinant human MMP-13 assessed as bovine type-2 collagen hydrolysis after 22 hrs by fluorescence assay
Cytochrome P450 3A4 [7] = target: T5, Cytochrome P450 3A4 (Homo sapiens, UniProt P08684); test: Inhibition of CYP3A4 (unknown origin) using testosterone substrate; assay type: ADME
T5 sequence (P08684 whole entry): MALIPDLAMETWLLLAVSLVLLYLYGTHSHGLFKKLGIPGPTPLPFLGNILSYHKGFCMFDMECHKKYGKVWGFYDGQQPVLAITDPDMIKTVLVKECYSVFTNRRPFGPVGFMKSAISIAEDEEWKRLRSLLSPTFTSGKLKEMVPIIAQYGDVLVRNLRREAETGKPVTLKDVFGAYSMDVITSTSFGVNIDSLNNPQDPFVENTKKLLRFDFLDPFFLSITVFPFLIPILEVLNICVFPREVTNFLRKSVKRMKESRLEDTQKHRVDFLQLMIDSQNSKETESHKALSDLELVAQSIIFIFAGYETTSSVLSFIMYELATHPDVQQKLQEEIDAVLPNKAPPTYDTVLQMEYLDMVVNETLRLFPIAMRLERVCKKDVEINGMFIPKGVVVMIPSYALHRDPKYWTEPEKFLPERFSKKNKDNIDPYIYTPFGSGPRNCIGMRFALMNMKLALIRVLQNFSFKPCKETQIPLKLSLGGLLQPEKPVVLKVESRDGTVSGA
In short: (§3)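 Reactions stopped with acetonitrile/0.1% formic acid plus labelled internal standard. Metabolite measured by LC-MS area ratio. IC50 by linear interpolation.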

Cytochrome P450 3A4 [8] = target: T5, Cytochrome P450 3A4; test: Inhibition of CYP3A4 (unknown origin) using midazolam substrate; assay type: ADME; in short: as §3

In the case of CC(=O)NO, the Kb (Collagenase 3 [1]) was 1200 µM.
For CCN(CC)CCNC(=O)c1c(C)[nH]c(/C=C2\C(=O)Nc3ccc(F)cc32)c1C [SUNITINIB], the t1/2 (Liver microsome [2]) was 44.1 min, the t1/2 (Liver microsome [3]) was 26.5 min and the t1/2 (Liver) was 12.3 min.
In the case of O=C(O)CN(CCN(CC(=O)O)CC(=O)O)CC(=O)O, the inhibition (Collagenase 3 [4]) was 70%.
Cc1ccc(CSc2nc3c(c(=O)[nH]2)CCC3)cc1 showed a pIC50 (Cytochrome P450 1A2) of 5.43, a t1/2 (Liver microsome [2]) of 7.3 min and a pIC50 (Cytochrome P450 2C8) of under 4.70. The pIC50 (Cytochrome P450 2B6) was under 4.70, the pIC50 (Cytochrome P450 2D6) was under 4.70 and the pIC50 (Collagenase 3 [5]) was 5.62. The pIC50 (Cytochrome P450 2C19) was 5.10, the pIC50 (Cytochrome P450 2C9) was 5.06 and the pIC50 (Collagenase 3 [6]) was 6.40. The pIC50 (Cytochrome P450 3A4 [7]) was under 4.70 and the pIC50 (Cytochrome P450 3A4 [8]) was under 4.70.
